The results in this text go back to ChEMBL document CHEMBL1152541, “Staurosporine tethered peptide ligands that target cAMP-dependent protein kinase (PKA): optimization and selectivity profiling” (Bioorg Med Chem, 2009).

For test [1], the target named is Phosphatidylinositol 4,5-bisphosphate 3-kinase catalytic subunit gamma isoform (Homo sapiens) (UniProt P48736). As to the kind of experiment: Binding affinity to human PIK3Cgamma at 500 nM by cell-based competition binding assay relative to control in presence of DTT.
Chain of Phosphatidylinositol 4,5-bisphosphate 3-kinase catalytic subunit gamma isoform (Homo sapiens) (P48736 whole entry, looked up, canonical isoform): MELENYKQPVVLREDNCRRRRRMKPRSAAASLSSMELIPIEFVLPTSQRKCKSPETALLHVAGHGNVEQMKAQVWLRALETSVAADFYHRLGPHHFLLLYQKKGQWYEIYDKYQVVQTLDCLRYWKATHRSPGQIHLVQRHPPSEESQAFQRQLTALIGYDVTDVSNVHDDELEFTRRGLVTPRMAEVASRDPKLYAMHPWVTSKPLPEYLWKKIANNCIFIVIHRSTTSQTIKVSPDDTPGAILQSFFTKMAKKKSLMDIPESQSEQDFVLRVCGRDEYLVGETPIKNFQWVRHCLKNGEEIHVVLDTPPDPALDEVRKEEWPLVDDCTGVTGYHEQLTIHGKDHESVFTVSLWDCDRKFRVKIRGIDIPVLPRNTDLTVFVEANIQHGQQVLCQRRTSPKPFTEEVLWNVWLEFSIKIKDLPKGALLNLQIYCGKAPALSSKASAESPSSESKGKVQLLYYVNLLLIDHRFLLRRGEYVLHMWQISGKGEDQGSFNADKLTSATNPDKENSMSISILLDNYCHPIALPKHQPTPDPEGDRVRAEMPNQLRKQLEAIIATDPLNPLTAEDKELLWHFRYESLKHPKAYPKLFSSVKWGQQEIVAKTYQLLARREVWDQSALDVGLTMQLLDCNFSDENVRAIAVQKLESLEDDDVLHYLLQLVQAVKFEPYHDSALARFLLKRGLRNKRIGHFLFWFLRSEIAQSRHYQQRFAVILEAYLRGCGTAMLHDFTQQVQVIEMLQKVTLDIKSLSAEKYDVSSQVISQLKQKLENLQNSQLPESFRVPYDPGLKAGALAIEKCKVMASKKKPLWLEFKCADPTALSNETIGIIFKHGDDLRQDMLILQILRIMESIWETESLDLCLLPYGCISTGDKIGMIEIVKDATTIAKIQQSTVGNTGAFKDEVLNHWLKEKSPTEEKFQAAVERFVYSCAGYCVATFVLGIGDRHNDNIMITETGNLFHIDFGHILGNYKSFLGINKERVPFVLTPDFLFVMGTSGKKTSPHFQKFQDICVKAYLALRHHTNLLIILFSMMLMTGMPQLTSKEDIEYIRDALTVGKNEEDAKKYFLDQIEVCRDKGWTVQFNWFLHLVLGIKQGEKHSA
Test [2] deals with T1, Testis-specific serine/threonine-protein kinase 1 (Homo sapiens) (UniProt Q9BXA7).
T1 sequence (whole entry): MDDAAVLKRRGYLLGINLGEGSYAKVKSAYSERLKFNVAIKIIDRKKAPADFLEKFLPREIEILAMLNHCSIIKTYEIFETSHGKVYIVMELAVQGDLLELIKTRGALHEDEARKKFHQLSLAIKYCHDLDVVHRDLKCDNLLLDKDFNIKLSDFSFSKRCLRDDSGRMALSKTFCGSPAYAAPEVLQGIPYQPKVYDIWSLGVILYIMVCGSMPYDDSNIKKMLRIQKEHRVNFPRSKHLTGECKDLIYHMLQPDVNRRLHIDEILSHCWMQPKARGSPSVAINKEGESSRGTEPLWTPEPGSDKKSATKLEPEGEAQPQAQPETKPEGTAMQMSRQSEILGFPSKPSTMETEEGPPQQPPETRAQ
The experiment in a line: Binding affinity to human TSSK1 at 500 nM by cell-based competition binding assay relative to control in presence of DTT.

Test [3] concerns Serine/threonine-protein kinase B-raf (Homo sapiens), P15056 [V600E]. The experiment in a line: Binding affinity to human BRAF V600E mutant at 500 nM by cell-based competition binding assay relative to control in presence of DTT. Summed up: (§1)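 Kinase binding profiling ran on a commercial (Ambit) competitive binding screen against a panel of 90 kinases. The screen used reducing conditions with 7.5 mM DTT. To withstand the DTT, the bivalent ligand was tested as its amide isostere, with the disulfide replaced. A staurosporine derivative carrying a 3 β-alanine linker was run as the reference compound.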
Chain of Serine/threonine-protein kinase B-raf (Homo sapiens), P15056 [V600E] (P15056 whole entry V600E): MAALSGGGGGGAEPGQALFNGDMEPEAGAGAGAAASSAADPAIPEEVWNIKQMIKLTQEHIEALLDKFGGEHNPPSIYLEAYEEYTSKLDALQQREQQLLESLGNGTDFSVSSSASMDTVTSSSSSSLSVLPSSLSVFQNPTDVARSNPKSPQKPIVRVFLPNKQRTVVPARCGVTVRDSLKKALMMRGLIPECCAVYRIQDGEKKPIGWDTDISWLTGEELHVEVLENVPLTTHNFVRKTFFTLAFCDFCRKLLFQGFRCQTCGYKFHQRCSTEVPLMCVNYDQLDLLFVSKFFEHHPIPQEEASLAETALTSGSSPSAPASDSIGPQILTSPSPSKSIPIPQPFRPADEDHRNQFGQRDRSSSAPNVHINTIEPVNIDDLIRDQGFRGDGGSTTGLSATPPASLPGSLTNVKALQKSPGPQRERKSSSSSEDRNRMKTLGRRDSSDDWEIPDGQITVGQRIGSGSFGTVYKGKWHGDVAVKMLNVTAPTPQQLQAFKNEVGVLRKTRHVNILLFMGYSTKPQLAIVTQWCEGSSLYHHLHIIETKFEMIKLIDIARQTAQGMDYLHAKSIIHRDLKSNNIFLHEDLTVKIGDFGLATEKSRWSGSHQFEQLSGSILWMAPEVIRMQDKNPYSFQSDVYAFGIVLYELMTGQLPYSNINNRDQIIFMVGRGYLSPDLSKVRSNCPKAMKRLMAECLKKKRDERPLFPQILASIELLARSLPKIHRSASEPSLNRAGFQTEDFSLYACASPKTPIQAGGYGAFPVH

Test [4] addresses Insulin receptor (Homo sapiens) (UniProt P06213). As to the kind of experiment: Binding affinity to human INSR at 200 nM by cell-based competition binding assay relative to control in presence of DTT. Summed up: (§2)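 Competition binding screen (Ambit) across a panel of 90 kinases, scoring test ligand displacement of each kinase's binding relative to control. The screen ran under reducing conditions with 7.5 mM DTT.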

Test [5] has as its target Serine/threonine-protein kinase PAK 2 (Homo sapiens) (UniProt Q13177). The experiment in a line: Binding affinity to human PAK2 at 200 nM by cell-based competition binding assay relative to control in presence of DTT.
Test [6] deals with RAC-beta serine/threonine-protein kinase (Homo sapiens) (UniProt P31751). The experiment in a line: Binding affinity to human AKT2 at 200 nM by cell-based competition binding assay relative to control in presence of DTT. A digest of the protocol: as §1
Chain of RAC-beta serine/threonine-protein kinase (Homo sapiens) (P31751 whole entry): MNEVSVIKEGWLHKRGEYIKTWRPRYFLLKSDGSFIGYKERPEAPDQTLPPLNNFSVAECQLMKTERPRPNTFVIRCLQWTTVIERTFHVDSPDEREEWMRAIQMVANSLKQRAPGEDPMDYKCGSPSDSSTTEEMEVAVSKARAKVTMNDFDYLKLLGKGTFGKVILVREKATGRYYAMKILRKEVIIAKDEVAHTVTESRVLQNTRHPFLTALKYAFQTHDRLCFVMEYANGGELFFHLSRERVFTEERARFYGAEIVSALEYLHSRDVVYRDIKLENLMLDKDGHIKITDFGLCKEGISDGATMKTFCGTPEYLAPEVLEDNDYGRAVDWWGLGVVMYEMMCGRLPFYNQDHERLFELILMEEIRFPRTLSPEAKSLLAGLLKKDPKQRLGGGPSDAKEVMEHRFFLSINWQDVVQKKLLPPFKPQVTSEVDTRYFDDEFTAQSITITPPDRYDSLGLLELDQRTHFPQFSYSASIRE
In test [7] the target is T2, Bone morphogenetic protein receptor type-2 (Homo sapiens) (UniProt Q13873).
T2 sequence (whole entry): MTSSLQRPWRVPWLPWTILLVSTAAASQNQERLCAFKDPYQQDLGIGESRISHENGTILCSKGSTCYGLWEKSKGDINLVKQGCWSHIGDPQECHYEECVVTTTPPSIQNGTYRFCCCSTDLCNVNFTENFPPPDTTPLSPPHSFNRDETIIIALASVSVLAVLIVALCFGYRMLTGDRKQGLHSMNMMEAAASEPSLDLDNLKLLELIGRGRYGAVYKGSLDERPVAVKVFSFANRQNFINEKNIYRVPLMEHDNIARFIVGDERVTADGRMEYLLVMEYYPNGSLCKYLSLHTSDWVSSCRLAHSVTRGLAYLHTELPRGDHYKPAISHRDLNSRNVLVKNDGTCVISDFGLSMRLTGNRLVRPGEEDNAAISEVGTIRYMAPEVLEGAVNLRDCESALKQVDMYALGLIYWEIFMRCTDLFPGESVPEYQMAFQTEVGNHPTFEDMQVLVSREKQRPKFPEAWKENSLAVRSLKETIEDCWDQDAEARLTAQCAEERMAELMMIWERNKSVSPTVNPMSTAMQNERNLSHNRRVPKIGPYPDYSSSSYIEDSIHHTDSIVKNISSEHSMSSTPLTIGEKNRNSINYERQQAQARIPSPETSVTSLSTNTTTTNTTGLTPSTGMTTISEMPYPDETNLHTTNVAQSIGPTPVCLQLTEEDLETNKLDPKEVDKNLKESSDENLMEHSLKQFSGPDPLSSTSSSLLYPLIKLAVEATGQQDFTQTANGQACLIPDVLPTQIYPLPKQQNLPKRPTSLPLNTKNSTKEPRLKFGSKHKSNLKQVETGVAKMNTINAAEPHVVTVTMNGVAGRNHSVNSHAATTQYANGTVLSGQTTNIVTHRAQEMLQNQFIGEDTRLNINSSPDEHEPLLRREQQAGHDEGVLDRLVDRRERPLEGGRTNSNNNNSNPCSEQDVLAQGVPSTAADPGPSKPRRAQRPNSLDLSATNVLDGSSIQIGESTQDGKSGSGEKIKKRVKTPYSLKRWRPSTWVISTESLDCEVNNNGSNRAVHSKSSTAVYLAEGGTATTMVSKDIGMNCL
As to the kind of experiment: Binding affinity to human BMPR2 at 200 nM by cell-based competition binding assay relative to control in presence of DTT. Summed up:
as §1

Test [8] deals with T1, Testis-specific serine/threonine-protein kinase 1 (Homo sapiens). The experiment in a line: Binding affinity to human TSSK1 at 200 nM by cell-based competition binding assay relative to control in presence of DTT.
The target in test [9] is T3, Activin receptor type-1B (Homo sapiens) (UniProt P36896).
T3 sequence (whole entry): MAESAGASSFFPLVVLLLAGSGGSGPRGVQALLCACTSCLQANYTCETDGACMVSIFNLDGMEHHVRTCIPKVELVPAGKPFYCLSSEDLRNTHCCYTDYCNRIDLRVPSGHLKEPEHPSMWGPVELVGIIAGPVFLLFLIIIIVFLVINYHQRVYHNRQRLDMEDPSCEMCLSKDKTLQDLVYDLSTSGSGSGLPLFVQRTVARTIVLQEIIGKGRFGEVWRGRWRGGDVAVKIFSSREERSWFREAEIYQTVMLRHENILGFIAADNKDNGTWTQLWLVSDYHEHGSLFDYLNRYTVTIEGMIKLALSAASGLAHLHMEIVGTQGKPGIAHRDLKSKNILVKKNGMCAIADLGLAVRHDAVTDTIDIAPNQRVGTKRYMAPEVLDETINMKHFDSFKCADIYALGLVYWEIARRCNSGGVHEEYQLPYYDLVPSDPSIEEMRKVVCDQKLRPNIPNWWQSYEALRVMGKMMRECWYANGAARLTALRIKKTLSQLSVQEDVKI
As to the kind of experiment: Binding affinity to human ACVR1B at 50 nM by cell-based competition binding assay relative to control in presence of DTT. A digest of the protocol: as §1

The target in test [10] is Tyrosine-protein kinase receptor UFO (Homo sapiens) (UniProt P30530). The experiment in a line: Binding affinity to human AXL at 50 nM by cell-based competition binding assay relative to control in presence of DTT. Summed up: as §1
Test [11] deals with T2, Bone morphogenetic protein receptor type-2 (Homo sapiens). The experiment in a line: Binding affinity to human BMPR2 at 50 nM by cell-based competition binding assay relative to control in presence of DTT. A digest of the protocol:
as §1

Test [12] has as its target Tyrosine-protein kinase JAK2 (Homo sapiens) (UniProt O60674). As to the kind of experiment: Binding affinity to human JAK2 kinase domain 2 at 50 nM by cell-based competition binding assay relative to control in presence of DTT. Summed up: as §2

*1 amine or outer side, *2 acyl side, *3 side chain or, on linkers, in order; H or OH if unused. Where a SMILES comes first, the peptide text is derived from it. Bridges are numbered along the chain shown (N, C = ends). [ ]: non-standard residue; d: D form. The star is where a group is joined. Staurosporine = CO[C@@H]1[C@H](N(C)*)C[C@H]2O[C@]1(C)n1c3ccccc3c3c4c(c5c6ccccc6n2c5c31)C(=O)NC4; Suc = O=C(CCC(=O)[*:2])[*:1]; Dap = NC[C@H](N)C(=O)O; βAla = NCCC(=O)O

Chain of Insulin receptor (Homo sapiens) (P06213 28-758 limits assumed): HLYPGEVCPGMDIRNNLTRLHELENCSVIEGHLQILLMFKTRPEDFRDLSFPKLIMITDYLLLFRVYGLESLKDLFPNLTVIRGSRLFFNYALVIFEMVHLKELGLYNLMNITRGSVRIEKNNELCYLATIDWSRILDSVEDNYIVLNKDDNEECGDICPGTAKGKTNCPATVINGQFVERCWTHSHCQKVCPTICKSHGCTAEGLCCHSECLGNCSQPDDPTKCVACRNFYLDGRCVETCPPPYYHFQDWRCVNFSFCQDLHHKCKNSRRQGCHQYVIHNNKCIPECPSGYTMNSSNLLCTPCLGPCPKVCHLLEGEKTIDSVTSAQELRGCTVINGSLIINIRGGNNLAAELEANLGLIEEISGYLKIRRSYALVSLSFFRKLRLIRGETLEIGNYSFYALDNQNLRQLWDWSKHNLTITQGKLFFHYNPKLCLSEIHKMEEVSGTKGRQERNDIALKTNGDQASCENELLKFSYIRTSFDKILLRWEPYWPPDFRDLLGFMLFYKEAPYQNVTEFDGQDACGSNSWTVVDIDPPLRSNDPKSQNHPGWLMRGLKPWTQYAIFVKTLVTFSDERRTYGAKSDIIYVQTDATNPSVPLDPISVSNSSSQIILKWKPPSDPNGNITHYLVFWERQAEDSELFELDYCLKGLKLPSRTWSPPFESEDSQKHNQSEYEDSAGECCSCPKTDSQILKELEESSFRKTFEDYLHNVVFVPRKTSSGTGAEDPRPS
Chain of Insulin receptor (Homo sapiens) (P06213 763-1382 limits assumed): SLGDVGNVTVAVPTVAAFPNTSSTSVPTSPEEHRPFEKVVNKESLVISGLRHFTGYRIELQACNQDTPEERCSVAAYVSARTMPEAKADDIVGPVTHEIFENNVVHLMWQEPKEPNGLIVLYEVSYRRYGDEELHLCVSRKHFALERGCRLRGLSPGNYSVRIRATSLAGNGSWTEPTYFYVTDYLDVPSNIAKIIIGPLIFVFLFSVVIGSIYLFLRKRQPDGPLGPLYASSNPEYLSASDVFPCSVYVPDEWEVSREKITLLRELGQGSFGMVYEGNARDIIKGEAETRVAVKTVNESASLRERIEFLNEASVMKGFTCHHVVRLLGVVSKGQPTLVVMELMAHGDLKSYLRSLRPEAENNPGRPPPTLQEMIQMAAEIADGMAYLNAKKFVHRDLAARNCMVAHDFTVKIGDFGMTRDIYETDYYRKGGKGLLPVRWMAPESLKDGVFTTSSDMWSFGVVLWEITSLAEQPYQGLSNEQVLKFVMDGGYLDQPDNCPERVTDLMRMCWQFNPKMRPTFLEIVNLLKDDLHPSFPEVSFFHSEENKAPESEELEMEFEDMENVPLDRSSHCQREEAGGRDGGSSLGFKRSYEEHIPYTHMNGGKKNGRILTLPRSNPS
Chain of Serine/threonine-protein kinase PAK 2 (Homo sapiens) (Q13177 whole entry): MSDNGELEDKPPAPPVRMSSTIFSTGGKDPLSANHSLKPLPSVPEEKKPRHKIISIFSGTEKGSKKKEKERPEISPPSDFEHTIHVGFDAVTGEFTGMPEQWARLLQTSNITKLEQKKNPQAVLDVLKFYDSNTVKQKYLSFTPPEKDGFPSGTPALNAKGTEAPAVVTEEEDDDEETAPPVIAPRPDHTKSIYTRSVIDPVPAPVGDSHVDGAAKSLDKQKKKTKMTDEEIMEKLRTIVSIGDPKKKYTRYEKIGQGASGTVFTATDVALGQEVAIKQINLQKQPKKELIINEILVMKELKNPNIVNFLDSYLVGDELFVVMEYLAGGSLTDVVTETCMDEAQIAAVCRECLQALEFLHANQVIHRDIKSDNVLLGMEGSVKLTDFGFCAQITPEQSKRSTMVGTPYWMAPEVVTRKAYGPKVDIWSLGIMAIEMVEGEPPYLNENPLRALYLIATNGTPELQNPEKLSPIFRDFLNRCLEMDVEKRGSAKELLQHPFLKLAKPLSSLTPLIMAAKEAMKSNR

`CO[C@@H]1[C@H](N(C)C(=O)CCC(=O)NCCC(=O)NCCC(=O)NCCC(N)=O)C[C@H]2O[C@]1(C)n1c3ccccc3c3c4c(c5c6ccccc6n2c5c31)C(=O)NC4`: the Activity in [1] worked out at 15%; in test [2], 2.6%; in test [3], 94%.
For `CO[C@@H]1[C@H](N(C)C(=O)CCC(=O)NCCC(=O)NCCC(=O)NCCC(=O)NCCC(=O)NCCC(=O)NCCC(=O)NCCC(=O)N[C@H]2CSSC[C@@H](C(=O)NCC(N)=O)NC(=O)CNC(=O)[C@H](Cc3ccccc3)NC(=O)[C@H](C(C)C)NC(=O)[C@H](CCCNC(=N)N)NC(=O)[C@H](Cc3ccccc3)NC(=O)[C@H](C(C)C)NC2=O)C[C@H]2O[C@]1(C)n1c3ccccc3c3c4c(c5c6ccccc6n2c5c31)C(=O)NC4` ({Staurosporine-Suc-βAla-βAla-βAla-βAla-βAla-βAla-βAla}-CVFRVFGCG-NH2; disulfide 1-8), the Activity is 100% in test [4]; 36% in test [5]; 100% in test [6]; 93% in test [7]; 17% in test [8].
As to `CO[C@@H]1[C@H](N(C)C(=O)CCC(=O)NCCC(=O)NCCC(=O)NCCC(=O)NCCC(=O)NCCC(=O)NCCC(=O)NCCC(=O)N[C@H]2CNC(=O)C[C@@H](C(N)=O)NC(=O)CNC(=O)[C@H](Cc3ccccc3)NC(=O)[C@H](C(C)C)NC(=O)[C@H](CCCNC(=N)N)NC(=O)[C@H](Cc3ccccc3)NC(=O)[C@H](C(C)C)NC2=O)C[C@H]2O[C@]1(C)n1c3ccccc3c3c4c(c5c6ccccc6n2c5c31)C(=O)NC4` ({Staurosporine-Suc-βAla-βAla-βAla-βAla-βAla-βAla-βAla}-[Dap]VFRVFGD-NH2; lactam 1-8), the Activity in [9] amounted to 100%; in test [10], 81%; in test [11], 99%; in test [12] it was 42%.
